Results on eleven compounds are retold here after ChEMBL document CHEMBL3632502, “Bivalent ligands incorporating curcumin and diosgenin as multifunctional compounds against Alzheimer's disease” (Bioorg Med Chem, 2015).

The structures appear in SMILES notation. Active and inactive are the calls of the source. No cut-off for these calls is given here. Some results are limits rather than exact numbers.

The term EC50 denotes the concentration at which the effect is half-maximal.

A short description of data set [1]: (§1) Neuroprotective activity against tetracycline deficiency-mediated cell viability loss in human MC65 cells at 1 uM after 72 hrs by MTT assay relative to control. In kind it is functional. In a few lines: (§2)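 MC65 cells washed twice in PBS, seeded in Opti-MEM at 4×10^4 cells/well, treated at 37 °C under +TC or −TC for 72 h. MTT (5 mg/mL in PBS) added for 4 h, formazan dissolved in DMSO, A570 read. Viability expressed as percent of +TC control; EC50 from concentration series, SEM.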

A short description of data set [2]: Neuroprotective activity against tetracycline deficiency-mediated cell viability loss in human MC65 cells after 72 hrs by MTT assay. It is filed as functional, cell-based. The conditions noted are these: MC65, 72 h. In a few lines: as §2
Data set [3] in a line: Metal chelating activity assessed as compound-Zn2+ complex formation at 50 uM after 10 mins by UV-vis spectra analysis. It is filed as physicochemical. In a few lines:
(§3)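 Compound (50 μM) mixed with CuSO4, FeCl2 or ZnCl2 (50 μM) in deionized water, kept 10 min at room temperature, then UV absorption spectrum recorded from 200 to 600 nm.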

A short description of data set [4]: Metal chelating activity assessed as compound-Cu2+ complex formation at 50 uM after 10 mins by UV-vis spectra analysis. It is filed as physicochemical. In a few lines:
as §3

In data set [5] the target is Amyloid-beta precursor protein (Homo sapiens) (UniProt P05067). As to the kind of experiment: Binding affinity to amyloid beta in human MC65 cells assessed as inhibition of tetracycline deficiency-induced amyloid beta oligomerization after 48 hrs by Western blot analysis. It is filed as cell-based. In a few lines: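 MC65 cells in Opti-MEM (2×10^6 cells/well) treated at 37 °C under +TC or −TC for 48 h, then lysed by sonication in Tricine buffer. Supernatant protein (20.0 μg, Bradford-quantified) run on Tris-Tricine SDS-PAGE and blotted to PVDF. Probed with 6E10 overnight at 4 °C, HRP secondary, chemiluminescence; α-tubulin loading control. Total oligomers quantified, n=6, SEM.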
For orientation: In western blotting, separated proteins are transferred to a membrane and probed.

Data set [6] deals with MC65. The experiment in a line: Effect on tetracycline deficiency-induced total amyloid beta42 level in human MC65 cells at 0.1 to 1 uM after 48 hrs by ELISA. In kind it is functional, cell-based. The method in brief:
(§4)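 MC65 cells in Opti-MEM (4×10^4 cells/well) treated at 37 °C under +TC or −TC for 48 h. Conditioned medium captured on BNT77-coated plates overnight at 4 °C, detected with HRP-BA27 (Aβ40) or HRP-BC05 (Aβ42) for 1 h at room temperature, TMB 30 min, A450. Values in pM from Aβ standard calibration curves.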

In data set [7] the test system is MC65. The experiment in a line: Antioxidant activity in human MC65 cells assessed as decrease in tetracycline deficiency-mediated reactive oxygen species formation at 0.3 uM after 48 hrs by DCFH-DA probe-based flow cytometric analysis. In kind it is functional, cell-based. In a few lines: (§5)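 MC65 cells washed in PBS, resuspended in Opti-MEM, seeded at 2×10^6 cells/well, treated at 37 °C with or without TC (1 μg/mL in culture medium) for 48 h. Harvested cells washed in cold PBS, loaded with 25 μM DCFH-DA in PBS for 1 h in the dark, and analysed by flow cytometry. Fluorescence expressed as percent of control.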
In general terms: A flow cytometer gives signals particle by particle.

For data set [8], the system named is MC65. As to the kind of experiment: Effect on tetracycline deficiency-induced total amyloid beta40 level in human MC65 cells at 0.1 to 1 uM after 48 hrs by ELISA. It is filed as functional, cell-based. In a few lines:
as §4
On the technique in general: ELISA stands for enzyme-linked immunosorbent assay.

In data set [9] the target is Amyloid-beta precursor protein (Homo sapiens) (UniProt P05067). As to the kind of experiment: Inhibition of amyloid beta42 (unknown origin) aggregation after 48 hrs by ThT assay. The method in brief:
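Aβ42 (25 μM in PBS pH 7.4, 9 μL) mixed with 1 μL of compound in DMSO (0.01–100 μM solutions), triplicates with solvent control, incubated dark at room temperature 48 h. Then 5 μM ThT in 50 mM glycine pH 8.0 added; fluorescence read at ex 446/em 490 nm, with no-ThT background subtracted.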

Data set [10] can be described thus: Metal chelating activity assessed as compound-Fe2+ complex formation at 50 uM after 10 mins by UV-vis spectra analysis. In kind it is physicochemical. In a few lines: as §3
The subject of data set [11] is MC65. The experiment in a line: Antioxidant activity in human MC65 cells assessed as decrease in tetracycline deficiency-mediated reactive oxygen species formation at 0.1 uM after 48 hrs by DCFH-DA probe-based flow cytometric analysis. It is filed as functional, cell-based. The method in brief:
as §5

Data set [12] relates to MC65. Described as §1. In kind it is functional. In a few lines:
as §2

Chain of Amyloid-beta precursor protein (Homo sapiens) (P05067 whole entry): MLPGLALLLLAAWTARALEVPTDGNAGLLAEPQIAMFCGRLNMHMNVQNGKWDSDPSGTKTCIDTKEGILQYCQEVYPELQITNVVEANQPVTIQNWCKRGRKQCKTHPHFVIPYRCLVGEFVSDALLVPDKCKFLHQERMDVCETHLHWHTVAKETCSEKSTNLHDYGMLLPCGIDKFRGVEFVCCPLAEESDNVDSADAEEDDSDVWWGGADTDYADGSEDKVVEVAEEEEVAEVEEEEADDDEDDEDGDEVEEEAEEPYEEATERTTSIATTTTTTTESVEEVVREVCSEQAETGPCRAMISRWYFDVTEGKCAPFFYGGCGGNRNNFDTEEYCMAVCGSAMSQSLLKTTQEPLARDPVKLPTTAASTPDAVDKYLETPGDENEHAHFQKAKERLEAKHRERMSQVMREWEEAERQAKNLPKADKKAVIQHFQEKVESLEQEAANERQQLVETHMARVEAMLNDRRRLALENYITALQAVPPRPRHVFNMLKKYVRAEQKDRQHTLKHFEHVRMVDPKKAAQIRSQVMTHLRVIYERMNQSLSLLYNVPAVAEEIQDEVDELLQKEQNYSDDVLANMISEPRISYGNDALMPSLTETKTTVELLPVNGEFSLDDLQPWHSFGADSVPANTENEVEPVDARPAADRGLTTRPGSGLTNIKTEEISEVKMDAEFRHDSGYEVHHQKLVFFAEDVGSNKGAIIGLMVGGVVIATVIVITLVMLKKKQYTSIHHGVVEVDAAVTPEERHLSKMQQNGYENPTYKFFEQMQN

As to `COc1cc(/C=C/C(=O)/C(Cc2cn(CCCCC(=O)NCCOCCOCCOCC(=O)O[C@H]3CC[C@@]4(C)C(=CC[C@H]5[C@@H]6C[C@@H]7O[C@]8(CC[C@@H](C)CO8)[C@@H](C)[C@@H]7[C@@]6(C)CC[C@@H]54)C3)nn2)=C(O)/C=C/c2ccc(O)c(OC)c2)ccc1O`, the Activity entry in data set [1] is reported as “>=80%”; in [3] it was “Not Active”; in data set [4], “Not Active”; in [10], “Not Active”. For the same compound, the 50% effective concentration (EC50) in data set [2] came out at 232 nM. The inhibition result in data set [5] and in [9] was “Dose-dependent effect” in each case. Moreover, the result in data set [6] and in data set [8] was inactive. For the same compound, the outcome in data set [7] was Active.

On to `COc1cc(/C=C/C(=O)/C(Cc2cn(CCOCCOCCNC(=O)CCC(=O)O[C@H]3CC[C@@]4(C)C(=CC[C@H]5[C@@H]6C[C@@H]7O[C@]8(CC[C@@H](C)CO8)[C@@H](C)[C@@H]7[C@@]6(C)CC[C@@H]54)C3)nn2)=C(O)/C=C/c2ccc(O)c(OC)c2)ccc1O`, for which, in data set [11], the outcome was Active. Further, the Activity result in [1] was “>=80%”; in data set [3], “Not Active”; in data set [4] it was “Not Active”; in data set [10], “Not Active”. Also, the EC50 in data set [2] came out at 112 nM. Also, the inhibition result in [5] and in data set [9] was “Dose-dependent effect” each time. The result in data set [6] and in data set [8] was inactive.

For `COc1cc(/C=C/C(=O)/C(Cc2cn(CCCCCCCC(=O)NCCOCCOCCOCC(=O)O[C@H]3CC[C@@]4(C)C(=CC[C@H]5[C@@H]6C[C@@H]7O[C@]8(CC[C@@H](C)CO8)[C@@H](C)[C@@H]7[C@@]6(C)CC[C@@H]54)C3)nn2)=C(O)/C=C/c2ccc(O)c(OC)c2)ccc1O`, in [1], the Activity entry was “>=80%”. This compound also showed an EC50 in data set [2] of 1040 nM.

In data set [2], `COc1cc(/C=C/C(=O)/C(Cc2cn(CCCCCCCCCCCC(=O)NCCOCCOCCOCC(=O)O[C@H]3CC[C@@]4(C)C(=CC[C@H]5[C@@H]6C[C@@H]7O[C@]8(CC[C@@H](C)CO8)[C@@H](C)[C@@H]7[C@@]6(C)CC[C@@H]54)C3)nn2)=C(O)/C=C/c2ccc(O)c(OC)c2)ccc1O` had an EC50 of 4620 nM.

The compound `COc1cc(/C=C/C(=O)/C(Cc2cn(CCCCCCCCCC(=O)NCCOCCOCCOCC(=O)O[C@H]3CC[C@@]4(C)C(=CC[C@H]5[C@@H]6C[C@@H]7O[C@]8(CC[C@@H](C)CO8)[C@@H](C)[C@@H]7[C@@]6(C)CC[C@@H]54)C3)nn2)=C(O)/C=C/c2ccc(O)c(OC)c2)ccc1O` yielded an EC50 in [2] of 309 nM.

Consider `COc1cc(/C=C/C(=O)CC(=O)/C=C/c2ccc(O)c(OC)c2)ccc1O`, for which the result in [12] was inactive.

On to `CC(C)Cc1cn(CCOCCOCCNC(=O)CCC(=O)O[C@H]2CC[C@@]3(C)C(=CC[C@H]4[C@@H]5C[C@@H]6O[C@]7(CC[C@@H](C)CO7)[C@@H](C)[C@@H]6[C@@]5(C)CC[C@@H]43)C2)nn1`, for which the outcome in data set [12] was inactive.

Take `COc1cc(/C=C/C(=O)/C(Cc2cn(CCCCCC(=O)NCCOCCOCCOCC(=O)O[C@H]3CC[C@@]4(C)C(=CC[C@H]5[C@@H]6C[C@@H]7O[C@]8(CC[C@@H](C)CO8)[C@@H](C)[C@@H]7[C@@]6(C)CC[C@@H]54)C3)nn2)=C(O)/C=C/c2ccc(O)c(OC)c2)ccc1O`: the Activity entry in data set [1] is “>=80%”. Further, the EC50 in data set [2] worked out at 381 nM.

`CCCCCC(=O)O[C@H]1CC[C@@]2(C)C(=CC[C@@H]3[C@@H]4C[C@@H]5O[C@]6(CC[C@@H](C)CO6)[C@@H](C)[C@@H]5[C@@]4(C)CC[C@@H]32)C1`: the result in data set [12] was inactive.

In the case of `C[C@@H]1CC[C@@]2(OC1)O[C@H]1C[C@H]3[C@@H]4CC=C5C[C@@H](O)CC[C@]5(C)[C@H]4CC[C@]3(C)[C@H]1[C@@H]2C`, the outcome in data set [12] was inactive.

`COC(=O)CCC(=O)NCCOCCOCCn1cc(C/C(C(=O)/C=C/c2ccc(O)c(OC)c2)=C(O)\C=C\c2ccc(O)c(OC)c2)nn1`: the outcome in data set [12] was inactive.
